ChEMBL document CHEMBL2439996, “Phenyl substituted 3-hydroxypyridin-2(1H)-ones: inhibitors of influenza A endonuclease” (Bioorg Med Chem, 2013)

Key:
[1] = tested on: MDCK; test: Cytotoxicity against MDCK cells after 4 days by MTT assay; format: cell-based; conditions: Canis lupus familiaris, 96 h
Method in brief: (§1)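 MTT microtiter assay; cells kept at 37 °C, 5% CO2 in DMEM with regular passage. Wells seeded with 3,000 cells each, exposed continuously for four days to varying drug concentrations in triplicate, with a drug-free control. MTT read at end of day 4 to give IC50.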

[2] = tested on: HEK293; test: Cytotoxicity against human HEK293 cells after 4 days by MTT assay; format: cell-based; conditions: HEK293, 96 h; method in brief: as §1
[3] = Inhibition of endonuclease activity of Influenza A virus H1N1 RNA-dependent RNA polymerase expressed in Escherichia coli BL21 using 6FAM-TGGCAATATCAGCTCCACA-MGBNFQ as substrate after 5 to 240 mins by fluorescence assay
Method in brief: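 PA_N (pandemic H1N1 endonuclease, residues 1-204, His-tag removed, SEC-purified). Inhibitor serially diluted, DMSO at most 2.5% (v/v). Ex 488/em 518 read at 5, 120, 240 min at 37 °C. IC50 by nonlinear regression of fluorescence change, mean of triplicates ± SEM.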

Row | Structure (SMILES) | IC50 [1] [µM] | IC50 [2] [µM] | IC50 [3] [µM]
1 | O=c1[nH]ccc(-c2ccc(F)cc2)c1O | > 100 | > 100 | > 200
2 | O=c1[nH]cc(-c2ccccc2)cc1O | 80 | ≥ 28 | 2.1
3 | O=c1[nH]cc(-c2ccc(F)cc2)cc1O | > 100 | > 100 | 0.73
4 | N#Cc1ccc(-c2c[nH]c(=O)c(O)c2)cc1 | > 100 | > 100 | 3.83
5 | O=c1[nH]cc(-c2ccc(-c3nnn[nH]3)cc2)cc1O | > 100 | 80 | 0.368
6 | O=c1[nH]c(-c2ccccc2)ccc1O | 60 | ≥ 28 | 0.87
7 | O=c1[nH]c(-c2ccc(F)cc2)ccc1O | > 100 | > 100 | 0.43
8 | N#Cc1ccc(-c2ccc(O)c(=O)[nH]2)cc1 | > 100 | ≥ 28 | 0.802
9 | O=c1[nH]c(-c2ccc(-c3nnn[nH]3)cc2)ccc1O | > 100 | ≥ 28 | 0.085
10 | O=c1[nH]c(-c2ccccc2)c(-c2ccccc2)cc1O | > 100 | ≥ 28 | 0.047
11 | O=c1[nH]c(-c2ccc(F)cc2)c(-c2ccc(F)cc2)cc1O | > 100 | > 100 | 
12 | N#Cc1ccc(-c2cc(O)c(=O)[nH]c2-c2ccc(C#N)cc2)cc1 | 40 | ≥ 28 | 0.103
13 | O=c1[nH]c(-c2ccc(-c3nnn[nH]3)cc2)c(-c2ccc(-c3nnn[nH]3)cc2)cc1O | > 100 | > 100 | 0.285
14 | O=c1[nH]ccc(-c2ccccc2)c1O | > 100 | > 100 | 35
